Measurements: ChEMBL document CHEMBL4118106 (J Med Chem, 2018)
Calls of active or inactive are those of the source. The rule behind the calls is not given here. Where a SMILES comes first, the peptide text is derived from it. Bridges are numbered along the chain shown (N, C = ends). [ ]: non-standard residue; d: D form. S5 = C=CCCC[C@](C)(N)C(=O)O; Nle = CCCC[C@H](N)C(=O)O

Legend:
[1] = Binding affinity to NHR peptide HR1P in pH 7.2 phosphate buffer at 50 uM after 30 mins by CD spectroscopic method
Outline: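 Peptides were at 50 µM final in 50 mM PBS, pH 7.2. Equimolar HR1P/peptide mixtures were incubated at 25 °C for 30 min before CD scanning. α-Helicity was taken from [θ]222, where -33,000 deg cm2/dmol = 100% helix.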

[2] = Inhibition of EGFP-fused MERS-CoV spike protein mediated cell-cell fusion between viral protein expressing human 293T cells and human HuH7 target cells after 4 hrs by inverted fluorescence microscopic analysis; design: species or system Middle East respiratory syndrome-related coronavirus
Outline: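 Huh-7 target cells expressing DPP4 were seeded at 5 × 10^4/well and kept at 37 °C for 5 h. Inhibitors were added, then 293T effector cells co-expressing S protein and EGFP (1 × 10^4/well); 293T/EGFP-only cells served as negative control. After 4 h coculture at 37 °C, fused and unfused cells were counted by fluorescence microscopy.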

[3] = Cytotoxicity against human HuH7 cells after 48 hrs by CCK-8 assay; type: cell-based, Huh-7
Outline: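 Cells (1 × 10^5 per well) were preincubated at 37 °C for 12 h, then given graded peptide concentrations. After 48 h at 37 °C, CCK-8 was added and absorbance at 450 nm was read 2 h later.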

[4] = Inhibition of MERS-CoV spike protein mediated cell-cell fusion between viral protein expressing human 293T cells and human HuH7 target cells assessed as decrease in pseudovirus infection preincubated with virus for 1 hr followed by HuH7 cells addition measured after 48 hrs by luciferase reporter gene assay; design: species or system Middle East respiratory syndrome-related coronavirus; conditions: Middle East respiratory syndrome-related coronavirus
Outline: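 Graded peptide concentrations were preincubated with luciferase-reporter pseudovirus bearing MERS-CoV S for 1 h at room temperature. The mixture was added to Huh-7 or Calu-3 cells, with medium refreshed at 12 h. After a further 48 h at 37 °C, luciferase was read. Values are from three independent experiments, mean ± SD.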

[5] = Binding affinity to NHR peptide HR1P in pH 7.2 phosphate buffer assessed as thermal unfolding transition at 50 uM after 30 mins by CD spectroscopic method
Outline: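 Equimolar HR1P/peptide mixtures, 50 µM final in 50 mM PBS pH 7.2, were preincubated at 25 °C for 30 min. Thermal denaturation was followed by CD at 222 nm over a 10–90 °C gradient at 2 °C/min.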

SMILES	EC50 [2] [µM]	other results
CSCC[C@H](NC(=O)[C@H](CCC(=O)O)NC(=O)[C@]1(C)CCC/C=C\CCC[C@](C)(NC(C)=O)C(=O)N[C@@H](CC(=O)O)C(=O)N[C@@H](CC(C)C)C(=O)N[C@@H]([C@@H](C)O)C(=O)N1)C(=O)N[C@@H](CC(C)C)C(=O)N[C@@H](CO)C(=O)N[C@@H](CC(C)C)C(=O)N[C@@H](CCC(N)=O)C(=O)N[C@@H](CCC(N)=O)C(=O)N[C@H](C(=O)N[C@H](C(=O)N[C@@H](CCCCN)C(=O)N[C@@H](C)C(=O)N[C@@H](CC(C)C)C(=O)N[C@@H](CC(N)=O)C(=O)N[C@@H](CCC(=O)O)C(=O)N[C@@H](CO)C(=O)N[C@@H](Cc1ccc(O)cc1)C(N)=O)C(C)C)C(C)C	> 50	Activity [1]: inactive
CC[C@H](C)[C@H](NC(=O)[C@H](Cc1ccc(O)cc1)NC(=O)[C@H](CO)NC(=O)[C@H](CCC(=O)O)NC(=O)[C@H](CCC(=O)O)NC(=O)[C@H](CC(C)C)NC(=O)[C@H](CCCCN)NC(=O)[C@H](CCCCN)NC(=O)[C@@H](NC(=O)[C@@H](NC(=O)[C@H](CCC(=O)O)NC(=O)[C@H](CCC(=O)O)NC(=O)[C@H](CC(C)C)NC(=O)[C@H](CCCCN)NC(=O)[C@H](CCCCN)NC(=O)[C@H](CCSC)NC(=O)[C@H](CCC(=O)O)NC(=O)[C@H](Cc1ccc(O)cc1)NC(=O)[C@H](CCC(=O)O)NC(=O)[C@H](CC(C)C)NC(=O)[C@H](CC(=O)O)NC(=O)[C@H](CC(C)C)NC(=O)[C@H](CC(C)C)NC(=O)[C@@H](NC(=O)[C@@H](NC(=O)[C@H](CC(N)=O)NC(=O)[C@@H](NC(=O)[C@H](CCC(N)=O)NC(=O)[C@@H](NC(=O)[C@H](CC(C)C)NC(=O)[C@H](CO)NC(C)=O)[C@@H](C)O)[C@@H](C)CC)[C@@H](C)O)[C@@H](C)O)C(C)C)C(C)C)C(=O)N[C@@H](CC(=O)O)C(=O)N[C@@H](CC(C)C)C(=O)N[C@@H](CCCCN)C(=O)N[C@@H](CCC(=O)O)C(=O)N[C@@H](CC(C)C)C(N)=O	0.75	CC50 at 48 h [3]: > 100 µM; EC50 [4]: 1.07 µM
CSCC[C@@H]1NC(=O)[C@H](CCC(=O)O)NC(=O)[C@@](C)(NC(=O)[C@@H](NC(=O)[C@H](CC(C)C)NC(=O)[C@H](CC(=O)O)NC(=O)[C@H](CC(C)C)NC(C)=O)[C@@H](C)O)CCC/C=C\CCC[C@@](C)(C(=O)N[C@@H](CC(C)C)C(=O)N[C@@H](CCC(N)=O)C(=O)N[C@@H](CCC(N)=O)C(=O)N[C@H](C(=O)N[C@H](C(=O)N[C@@H](CCCCN)C(=O)N[C@@H](C)C(=O)N[C@@H](CC(C)C)C(=O)N[C@@H](CC(N)=O)C(=O)N[C@@H](CCC(=O)O)C(=O)N[C@@H](CO)C(=O)N[C@@H](Cc2ccc(O)cc2)C(N)=O)C(C)C)C(C)C)NC(=O)[C@H](CC(C)C)NC1=O	7.14	Tm [5]: 56.6 to 66.6 °C
CSCC[C@@H]1NC(=O)[C@H](CCC(=O)O)NC(=O)[C@H](Cc2ccc(O)cc2)NC(=O)[C@@](C)(NC(=O)[C@H](CC(C)C)NC(=O)[C@H](CC(=O)O)NC(=O)[C@H](CC(C)C)NC(C)=O)CCC/C=C\CCC[C@@](C)(C(=O)N[C@@H](CO)C(=O)N[C@@H](CC(C)C)C(=O)N[C@@H](CCC(N)=O)C(=O)N[C@@H](CCC(N)=O)C(=O)N[C@H](C(=O)N[C@H](C(=O)N[C@@H](CCCCN)C(=O)N[C@@H](C)C(=O)N[C@@H](CC(C)C)C(=O)N[C@@H](CC(N)=O)C(=O)N[C@@H](CCC(=O)O)C(=O)N[C@@H](CO)C(=O)N[C@@H](Cc2ccc(O)cc2)C(N)=O)C(C)C)C(C)C)NC1=O	> 50	Activity [1]: inactive
CSCC[C@H](NC(=O)[C@H](CCC(=O)O)NC(=O)[C@H](Cc1ccc(O)cc1)NC(=O)[C@@H](NC(=O)[C@H](CC(C)C)NC(=O)[C@H](CC(=O)O)NC(=O)[C@H](CC(C)C)NC(C)=O)[C@@H](C)O)C(=O)N[C@@]1(C)CCC/C=C\CCC[C@@](C)(C(=O)N[C@H](C(=O)N[C@H](C(=O)N[C@@H](CCCCN)C(=O)N[C@@H](C)C(=O)N[C@@H](CC(C)C)C(=O)N[C@@H](CC(N)=O)C(=O)N[C@@H](CCC(=O)O)C(=O)N[C@@H](CO)C(=O)N[C@@H](Cc2ccc(O)cc2)C(N)=O)C(C)C)C(C)C)NC(=O)[C@H](CCC(N)=O)NC(=O)[C@H](CC(C)C)NC(=O)[C@H](CO)NC1=O (Ac-LDLTYEM[S5]SLQ[S5]VVKALNESY-NH2; staple (Z) 8-12)	10.7	Tm [5]: 56.6 to 66.6 °C
C=CCCC[C@](C)(NC(=O)[C@H](CC(C)C)NC(=O)[C@H](CCSC)NC(=O)[C@H](CCC(=O)O)NC(=O)[C@](C)(CCCC=C)NC(=O)[C@@H](NC(=O)[C@H](CC(C)C)NC(=O)[C@H](CC(=O)O)NC(=O)[C@H](CC(C)C)NC(C)=O)[C@@H](C)O)C(=O)N[C@@H](CC(C)C)C(=O)N[C@@H](CCC(N)=O)C(=O)N[C@@H](CCC(N)=O)C(=O)N[C@H](C(=O)N[C@H](C(=O)N[C@@H](CCCCN)C(=O)N[C@@H](C)C(=O)N[C@@H](CC(C)C)C(=O)N[C@@H](CC(N)=O)C(=O)N[C@@H](CCC(=O)O)C(=O)N[C@@H](CO)C(=O)N[C@@H](Cc1ccc(O)cc1)C(N)=O)C(C)C)C(C)C	8.21	
CSCC[C@H](NC(=O)[C@H](CCC(=O)O)NC(=O)[C@H](Cc1ccc(O)cc1)NC(=O)[C@@H](NC(=O)[C@H](CC(C)C)NC(=O)[C@H](CC(=O)O)NC(=O)[C@H](CC(C)C)NC(C)=O)[C@@H](C)O)C(=O)N[C@@H](CC(C)C)C(=O)N[C@@H](CO)C(=O)N[C@@H](CC(C)C)C(=O)N[C@@H](CCC(N)=O)C(=O)N[C@@H](CCC(N)=O)C(=O)N[C@H](C(=O)N[C@H](C(=O)N[C@@H](CCCCN)C(=O)N[C@@H](C)C(=O)N[C@@H](CC(C)C)C(=O)N[C@@H](CC(N)=O)C(=O)N[C@@H](CCC(=O)O)C(=O)N[C@@H](CO)C(=O)N[C@@H](Cc1ccc(O)cc1)C(N)=O)C(C)C)C(C)C	> 50	
CSCC[C@H](NC(=O)[C@H](CCC(=O)O)NC(=O)[C@H](Cc1ccc(O)cc1)NC(=O)[C@@H](NC(=O)[C@H](CC(C)C)NC(=O)[C@H](CC(=O)O)NC(=O)[C@H](CC(C)C)NC(C)=O)[C@@H](C)O)C(=O)N[C@@H](CC(C)C)C(=O)N[C@@H](CO)C(=O)N[C@@H](CC(C)C)C(=O)N[C@@H](CCC(N)=O)C(=O)N[C@@H](CCC(N)=O)C(=O)N[C@H](C(=O)N[C@H](C(=O)N[C@@]1(C)CCC/C=C/CCC[C@@](C)(C(=O)N[C@@H](CO)C(=O)N[C@@H](Cc2ccc(O)cc2)C(N)=O)NC(=O)[C@H](CC(N)=O)NC(=O)[C@H](CC(C)C)NC(=O)[C@H](C)NC1=O)C(C)C)C(C)C	14.1	Tm [5]: 56.6 to 66.6 °C
C=CCCC[C@](C)(NC(=O)[C@H](CC(N)=O)NC(=O)[C@H](CC(C)C)NC(=O)[C@H](C)NC(=O)[C@](C)(CCCC=C)NC(=O)[C@@H](NC(=O)[C@@H](NC(=O)[C@H](CCC(N)=O)NC(=O)[C@H](CCC(N)=O)NC(=O)[C@H](CC(C)C)NC(=O)[C@H](CO)NC(=O)[C@H](CC(C)C)NC(=O)[C@H](CCSC)NC(=O)[C@H](CCC(=O)O)NC(=O)[C@H](Cc1ccc(O)cc1)NC(=O)[C@@H](NC(=O)[C@H](CC(C)C)NC(=O)[C@H](CC(=O)O)NC(=O)[C@H](CC(C)C)NC(C)=O)[C@@H](C)O)C(C)C)C(C)C)C(=O)N[C@@H](CO)C(=O)N[C@@H](Cc1ccc(O)cc1)C(N)=O	10.9	
C=CCCC[C@](C)(NC(=O)[C@H](CCSC)NC(=O)[C@H](CCC(=O)O)NC(=O)[C@H](Cc1ccc(O)cc1)NC(=O)[C@@H](NC(=O)[C@H](CC(C)C)NC(=O)[C@H](CC(=O)O)NC(=O)[C@H](CC(C)C)NC(C)=O)[C@@H](C)O)C(=O)N[C@@H](CO)C(=O)N[C@@H](CC(C)C)C(=O)N[C@@H](CCC(N)=O)C(=O)N[C@@](C)(CCCC=C)C(=O)N[C@H](C(=O)N[C@H](C(=O)N[C@@H](CCCCN)C(=O)N[C@@H](C)C(=O)N[C@@H](CC(C)C)C(=O)N[C@@H](CC(N)=O)C(=O)N[C@@H](CCC(=O)O)C(=O)N[C@@H](CO)C(=O)N[C@@H](Cc1ccc(O)cc1)C(N)=O)C(C)C)C(C)C (Ac-LDLTYEM[S5]SLQ[S5]VVKALNESY-NH2)	4.49	
CSCC[C@H](NC(=O)[C@]1(C)CCC/C=C\CCC[C@](C)(NC(=O)[C@H](CC(C)C)NC(C)=O)C(=O)N[C@@H](CC(C)C)C(=O)N[C@@H]([C@@H](C)O)C(=O)N[C@@H](Cc2ccc(O)cc2)C(=O)N1)C(=O)N[C@@H](CC(C)C)C(=O)N[C@@H](CO)C(=O)N[C@@H](CC(C)C)C(=O)N[C@@H](CCC(N)=O)C(=O)N[C@@H](CCC(N)=O)C(=O)N[C@H](C(=O)N[C@H](C(=O)N[C@@H](CCCCN)C(=O)N[C@@H](C)C(=O)N[C@@H](CC(C)C)C(=O)N[C@@H](CC(N)=O)C(=O)N[C@@H](CCC(=O)O)C(=O)N[C@@H](CO)C(=O)N[C@@H](Cc1ccc(O)cc1)C(N)=O)C(C)C)C(C)C	3.9	
CCCC[C@H](NC(=O)[C@H](CCC(=O)O)NC(=O)[C@H](Cc1ccc(O)cc1)NC(=O)[C@@H](NC(=O)[C@H](CC(C)C)NC(=O)[C@H](CC(=O)O)NC(=O)[C@H](CC(C)C)NC(C)=O)[C@@H](C)O)C(=O)N[C@@H](CC(C)C)C(=O)N[C@@H](CO)C(=O)N[C@@H](CC(C)C)C(=O)N[C@@H](CCC(N)=O)C(=O)N[C@@]1(C)CCC/C=C\CCC[C@@](C)(C(=O)N[C@@H](CC(C)C)C(=O)N[C@@H](CC(N)=O)C(=O)N[C@@H](CCC(=O)O)C(=O)N[C@@H](CO)C(=O)N[C@@H](Cc2ccccc2)C(N)=O)NC(=O)[C@H](CCCCN)NC(=O)[C@H](C(C)C)NC(=O)[C@H](C(C)C)NC1=O (Ac-LDLTYE[Nle]LSLQ[S5]VVK[S5]LNESF-NH2; staple (Z) 12-16)	3.89	
